Data taken from ChEMBL document CHEMBL4689842, “EUbOPEN Chemogenomics Library wave 1” (2021).
Values joined by “and” are separate entries in the source; they are usually repeats but may differ in a detail not shown here. Equal values may be shown once.

Test system: HEK-293T
Assay: Multiplex assay against HEK293T;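 for Population Tubulin-Different-Phenotype (%): share of the cells with healthy nuclei that show this phenotype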
Format: toxicity, cell-based
Settings: human
How it was run: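 Hoechst33342, BioTracker Green Microtubule Cytoskeleton Dye, MitoTracker Red and Annexin V Alexa Fluor 680 were added to live cells at seeding, and imaging on a CQ1 microscope at 37°C and 5% CO2 followed compound addition. Gating by CellPathfinder machine learning separated cells into Hoechst high-intensity objects or normal cells, then normal cells into healthy, pyknosed or fragmented nuclei, then pyknosed cells into mitotic or apoptotic. Per cents of healthy-nucleus cells are reported for the tubulin, mitochondrial-mass and membrane-permeability phenotypes.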

[1] = 12 h, 10 µM, compound concentration 10 uM, replicate 1
[2] = 12 h, 10 µM, compound concentration 10 uM, replicate 2
[3] = 24 h, 10 µM, compound concentration 10 uM, replicate 1
[4] = 24 h, 10 µM, compound concentration 10 uM, replicate 2
[5] = 12 h, 1 µM, compound concentration 1 uM, replicate 1
[6] = 12 h, 1 µM, compound concentration 1 uM, replicate 2
[7] = 24 h, 1 µM, compound concentration 1 uM, replicate 1
[8] = 24 h, 1 µM, compound concentration 1 uM, replicate 2
[9] = 48 h, 1 µM, compound concentration 1 uM, replicate 1
[10] = 48 h, 1 µM, compound concentration 1 uM, replicate 2
[11] = 48 h, 10 µM, compound concentration 10 uM, replicate 1
[12] = 48 h, 10 µM, compound concentration 10 uM, replicate 2

COc1ccc(Oc2cc(NCCC(F)(F)F)c3ncc(-c4ccc(C(=O)NC5CC5)c(C)c4)n3n2)c(F)c1F [BAY-1217389]
Population Apoptotic (%) [1]: 50% and 20% | Population Fragmented Nuclei (%) [1]: 25% and 12% | Population Healthy Nuclei (%) [1]: 28% and 63% | Population Hoechst High Intensity Objects (%) [1]: 20% and 13% | Population Membrane Permeable-Phenotype (%) [1]: 17% and 25% | Population Mitotic Cells (%) [1]: 49% and 79% | Population Normal (%) [1]: 79% and 86% | Population Pyknosed Nuclei (%) [1]: 46% and 23% | Population Tubulin-Different-Phenotype (%) [1]: 79% and 68% | Total Cell Count [1]: 607 and 639 | Population Apoptotic (%) [2]: 21% and 43% | Population Fragmented Nuclei (%) [2]: 5% and 2% | Population Healthy Nuclei (%) [2]: 89% and 86% | Population Hoechst High Intensity Objects (%) [2]: 2% and 5% | Population Mitotic Cells (%) [2]: 78% and 56% | Population Normal (%) [2]: 97% and 94% | Population Pyknosed Nuclei (%) [2]: 5% and 11% | Population Tubulin-Different-Phenotype (%) [2]: 87% and 95% | Total Cell Count [2]: 1266 and 966 | Population Apoptotic (%) [3]: 53% and 25% | Population Fragmented Nuclei (%) [3]: 25% and 9% | Population Healthy Nuclei (%) [3]: 46% and 80% | Population Hoechst High Intensity Objects (%) [3]: 18% and 7% | Population Membrane Permeable-Phenotype (%) [3]: 9% and 24% | Population Mitotic Cells (%) [3]: 46% and 74% | Population Normal (%) [3]: 81% and 92% | Population Tubulin-Different-Phenotype (%) [3]: 84% | Total Cell Count [3]: 575 and 704 | Population Fragmented Nuclei (%) [4]: 10% and 4% | Population Healthy Nuclei (%) [4]: 87% and 88% | Population Hoechst High Intensity Objects (%) [4]: 3% and 6% | Population Mitotic Cells (%) [4]: 94% and 68% | Population Normal (%) [4]: 96% and 93% | Population Tubulin-Different-Phenotype (%) [4]: 91% and 95% | Total Cell Count [4]: 1717 and 1126

Cc1c(-c2ccc(O)cc2)n(Cc2ccc(OCCN3CCCCCC3)cc2)c2ccc(O)cc12 [BAZEDOXIFENE]
Population Apoptotic (%) [5]: 40% | Population Fragmented Nuclei (%) [5]: 15% | Population Healthy Nuclei (%) [5]: 32% | Population Hoechst High Intensity Objects (%) [5]: 16% | Population Membrane Permeable-Phenotype (%) [5]: 0% | Population Mitochondria Different-Phenotype (%) [5]: 93% | Population Mitotic Cells (%) [5]: 59% | Population Normal (%) [5]: 83% | Population Pyknosed Nuclei (%) [5]: 52% | Population Tubulin-Different-Phenotype (%) [5]: 77% | Population Apoptotic (%) [6]: 12% | Population Fragmented Nuclei (%) [6]: 10% | Population Healthy Nuclei (%) [6]: 43% | Population Hoechst High Intensity Objects (%) [6]: 6% | Population Membrane Permeable-Phenotype (%) [6]: 11% | Population Mitochondria Different-Phenotype (%) [6]: 36% | Population Mitotic Cells (%) [6]: 87% | Population Normal (%) [6]: 93% | Population Pyknosed Nuclei (%) [6]: 46% | Population Tubulin-Different-Phenotype (%) [6]: 38% | Total Cell Count [6]: 168 | Population Fragmented Nuclei (%) [1]: 14% | Population Healthy Nuclei (%) [1]: 8% | Population Hoechst High Intensity Objects (%) [1]: 21% | Population Membrane Permeable-Phenotype (%) [1]: 0% | Population Mitochondria Different-Phenotype (%) [1]: 90% | Population Normal (%) [1]: 78% | Population Pyknosed Nuclei (%) [1]: 77% | Population Tubulin-Different-Phenotype (%) [1]: 72% | Total Cell Count [1]: 161 | Population Apoptotic (%) [2]: 88% | Population Fragmented Nuclei (%) [2]: 9% | Population Healthy Nuclei (%) [2]: 7% | Population Hoechst High Intensity Objects (%) [2]: 10% | Population Membrane Permeable-Phenotype (%) [2]: 10% | Population Mitochondria Different-Phenotype (%) [2]: 100% | Population Mitotic Cells (%) [2]: 11% | Population Normal (%) [2]: 89% | Population Pyknosed Nuclei (%) [2]: 83% | Population Tubulin-Different-Phenotype (%) [2]: 100% | Total Cell Count [2]: 159 | Population Apoptotic (%) [7]: 44% | Population Fragmented Nuclei (%) [7]: 13% | Population Healthy Nuclei (%) [7]: 45% | Population Hoechst High Intensity Objects (%) [7]: 13% | Population Membrane Permeable-Phenotype (%) [7]: 5% | Population Mitochondria Different-Phenotype (%) [7]: 84% | Population Mitotic Cells (%) [7]: 55% | Population Normal (%) [7]: 86% | Population Pyknosed Nuclei (%) [7]: 40% | Population Tubulin-Different-Phenotype (%) [7]: 54% | Total Cell Count [7]: 180 | Population Apoptotic (%) [8]: 18% | Population Fragmented Nuclei (%) [8]: 8% | Population Healthy Nuclei (%) [8]: 50% | Population Hoechst High Intensity Objects (%) [8]: 8% | Population Membrane Permeable-Phenotype (%) [8]: 9% | Population Mitochondria Different-Phenotype (%) [8]: 40% | Population Mitotic Cells (%) [8]: 81% | Population Normal (%) [8]: 91% | Population Tubulin-Different-Phenotype (%) [8]: 53% | Total Cell Count [8]: 207 | Population Apoptotic (%) [3]: 96% | Population Fragmented Nuclei (%) [3]: 13% | Population Healthy Nuclei (%) [3]: 9% | Population Hoechst High Intensity Objects (%) [3]: 21% | Population Membrane Permeable-Phenotype (%) [3]: 0% | Population Mitochondria Different-Phenotype (%) [3]: 100% | Population Mitotic Cells (%) [3]: 3% | Population Normal (%) [3]: 78% | Population Pyknosed Nuclei (%) [3]: 76% | Population Tubulin-Different-Phenotype (%) [3]: 92% | Total Cell Count [3]: 175 | Population Apoptotic (%) [4]: 90% | Population Fragmented Nuclei (%) [4]: 9% | Population Healthy Nuclei (%) [4]: 5% | Population Hoechst High Intensity Objects (%) [4]: 8% | Population Membrane Permeable-Phenotype (%) [4]: 33% | Population Mitochondria Different-Phenotype (%) [4]: 88% | Population Mitotic Cells (%) [4]: 10% | Population Normal (%) [4]: 91% | Population Pyknosed Nuclei (%) [4]: 84% | Population Tubulin-Different-Phenotype (%) [4]: 88% | Total Cell Count [4]: 168 | Population Apoptotic (%) [9]: 39% | Population Fragmented Nuclei (%) [9]: 14% | Population Healthy Nuclei (%) [9]: 69% | Population Hoechst High Intensity Objects (%) [9]: 9% | Population Membrane Permeable-Phenotype (%) [9]: 3% | Population Mitochondria Different-Phenotype (%) [9]: 41% | Population Mitotic Cells (%) [9]: 60% | Population Normal (%) [9]: 90% | Population Pyknosed Nuclei (%) [9]: 16% | Population Tubulin-Different-Phenotype (%) [9]: 40% | Total Cell Count [9]: 275 | Population Apoptotic (%) [10]: 12% | Population Fragmented Nuclei (%) [10]: 3% | Population Healthy Nuclei (%) [10]: 75% | Population Hoechst High Intensity Objects (%) [10]: 2% | Population Membrane Permeable-Phenotype (%) [10]: 4% | Population Mitochondria Different-Phenotype (%) [10]: 19% | Population Mitotic Cells (%) [10]: 87% | Population Normal (%) [10]: 97% | Population Pyknosed Nuclei (%) [10]: 21% | Population Tubulin-Different-Phenotype (%) [10]: 32% | Total Cell Count [10]: 314 | Population Apoptotic (%) [11]: 91% | Population Fragmented Nuclei (%) [11]: 22% | Population Healthy Nuclei (%) [11]: 1% | Population Hoechst High Intensity Objects (%) [11]: 23% | Population Membrane Permeable-Phenotype (%) [11]: 0% | Population Mitochondria Different-Phenotype (%) [11]: 100% | Population Mitotic Cells (%) [11]: 8% | Population Normal (%) [11]: 76% | Population Pyknosed Nuclei (%) [11]: 75% | Population Tubulin-Different-Phenotype (%) [11]: 50% | Total Cell Count [11]: 178 | Population Apoptotic (%) [12]: 95% | Population Fragmented Nuclei (%) [12]: 20% | Population Healthy Nuclei (%) [12]: 6% | Population Hoechst High Intensity Objects (%) [12]: 9% | Population Membrane Permeable-Phenotype (%) [12]: 20% | Population Mitochondria Different-Phenotype (%) [12]: 90% | Population Mitotic Cells (%) [12]: 4% | Population Normal (%) [12]: 90% | Population Pyknosed Nuclei (%) [12]: 72% | Population Tubulin-Different-Phenotype (%) [12]: 90% | Total Cell Count [12]: 163

CNCc1ccc(-c2cc(-c3nc(-c4ccc(S(=O)(=O)C(C)C)cc4)cnc3N)on2)cc1 [BERZOSERTIB]
Population Apoptotic (%) [5]: 44% and 25% | Population Fragmented Nuclei (%) [5]: 94% and 79% | Population Hoechst High Intensity Objects (%) [5]: 36% and 50% | Population Membrane Permeable-Phenotype (%) [5]: 31% and 34% | Population Mitochondria Different-Phenotype (%) [5]: 9% | Population Mitotic Cells (%) [5]: 55% and 75% | Population Normal (%) [5]: 63% and 49% | Population Tubulin-Different-Phenotype (%) [5]: 13% | Total Cell Count [5]: 865 and 596 | Population Apoptotic (%) [6]: 14% and 11% | Population Fragmented Nuclei (%) [6]: 66% | Population Hoechst High Intensity Objects (%) [6]: 28% and 80% | Population Mitochondria Different-Phenotype (%) [6]: 0% and 16% | Population Mitotic Cells (%) [6]: 85% and 88% | Population Tubulin-Different-Phenotype (%) [6]: 50% and 60% | Total Cell Count [6]: 1257 and 695 | Population Apoptotic (%) [1]: 37% and 15% | Population Fragmented Nuclei (%) [1]: 82% and 86% | Population Healthy Nuclei (%) [1]: 12% and 7% | Population Hoechst High Intensity Objects (%) [1]: 48% and 47% | Population Membrane Permeable-Phenotype (%) [1]: 46% and 29% | Population Mitochondria Different-Phenotype (%) [1]: 6% and 7% | Population Mitotic Cells (%) [1]: 62% and 85% | Population Normal (%) [1]: 51% and 52% | Population Pyknosed Nuclei (%) [1]: 5% | Population Tubulin-Different-Phenotype (%) [1]: 18% and 11% | Total Cell Count [1]: 918 and 667 | Population Fragmented Nuclei (%) [2]: 95% and 56% | Population Hoechst High Intensity Objects (%) [2]: 34% and 86% | Population Mitochondria Different-Phenotype (%) [2]: 5% and 9% | Population Mitotic Cells (%) [2]: 68% and 92% | Population Tubulin-Different-Phenotype (%) [2]: 82% and 59% | Total Cell Count [2]: 1271 and 770 | Population Apoptotic (%) [7]: 43% and 15% | Population Fragmented Nuclei (%) [7]: 91% and 64% | Population Hoechst High Intensity Objects (%) [7]: 39% and 65% | Population Membrane Permeable-Phenotype (%) [7]: 50% and 21% | Population Mitochondria Different-Phenotype (%) [7]: 7% and 13% | Population Mitotic Cells (%) [7]: 56% and 84% | Population Normal (%) [7]: 60% and 34% | Population Pyknosed Nuclei (%) [7]: 3% and 9% | Population Tubulin-Different-Phenotype (%) [7]: 30% and 11% | Total Cell Count [7]: 826 and 568 | Population Hoechst High Intensity Objects (%) [8]: 33% and 85% | Population Membrane Permeable-Phenotype (%) [8]: 33% and 60% | Population Mitochondria Different-Phenotype (%) [8]: 4% and 6% | Population Mitotic Cells (%) [8]: 87% and 97% | Population Pyknosed Nuclei (%) [8]: 30% | Population Tubulin-Different-Phenotype (%) [8]: 71% and 81% | Total Cell Count [8]: 1330 and 870 | Population Fragmented Nuclei (%) [3]: 65% and 58% | Population Healthy Nuclei (%) [3]: 16% and 26% | Population Hoechst High Intensity Objects (%) [3]: 46% and 73% | Population Membrane Permeable-Phenotype (%) [3]: 36% and 31% | Population Mitotic Cells (%) [3]: 40% and 88% | Population Normal (%) [3]: 53% and 26% | Population Pyknosed Nuclei (%) [3]: 17% and 14% | Population Tubulin-Different-Phenotype (%) [3]: 36% and 27% | Total Cell Count [3]: 767 and 657 | Population Apoptotic (%) [4]: 23% and 0% | Population Hoechst High Intensity Objects (%) [4]: 36% and 86% | Population Membrane Permeable-Phenotype (%) [4]: 21% and 56% | Population Mitochondria Different-Phenotype (%) [4]: 14% | Population Mitotic Cells (%) [4]: 76% and 100% | Population Tubulin-Different-Phenotype (%) [4]: 78% and 76% | Total Cell Count [4]: 1281 and 924
